Records with an inconclusive call do not appear. Calls of active or inactive are those of the source.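 How the source made its calls, unless noted: active means inhibition over a set limit, the all-compound mean plus 3 SD, in both replicate runs; inconclusive means over that limit in just one replicate run; inactive means at or under that limit in both runs.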
Legend:
[1] = OD615 S. cerevisiae growth inhibition, permissive medium, pilot counter-assay, permissive growth control for S. cerevisiae lifespan shortening project (AID 705;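 active means growth inhibition above 25% in both replicates, a cutoff set 3 SD above the mean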); conditions: OD615, 24 h, at 10 µM, hits give high values
Outline: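 System: engineered DeaD yeast; Medium: permissive raffinose/galactose medium; Compound dosing: 10 µM single dose, 0.25% DMSO; Incubation: 4 h cell pre-growth, 24 h exposure at 30 °C; Technique: OD at 615 nm; Evaluation: growth inhibition from lowered OD615 after 24 h.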

[2] = Restrictive medium S. cerevisiae growth inhibition, OD615, pilot screen of yeast lifespan reduction project, restrictive growth control (AID 706;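 active means growth inhibition above a set limit, 3 SD over mean compound inhibition, in both replicates, cut at about 43% in these data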;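 further: modified DeaD lifespan yeast strain shifted to restrictive glucose medium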); conditions: OD615, 48 h, at 10 µM, hits give high values
Outline: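 Material: modified S. cerevisiae; buffer or medium: CSMM-D glucose medium; doses: one concentration, 10 µM final, 0.25% DMSO; incubation: 48 h compound exposure at 30 °C; detection: optical density at 615 nm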

[3] = viability gain of MRP-1-high H69AR cells under doxorubicin, pilot screen, MRP-1 activator project, CellTiter-Glo, duplicate (AID 807;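 active means viability increase at or above a cutoff of the median across tested compounds plus 3 SD, cut at about 8.5% in these data, passing the limit was not always enough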;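 further: compound pretreatment 18-22 h then 72 h combined with doxorubicin; 0% = doxorubicin alone and 100% = vehicle without doxorubicin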); conditions: H69AR viability with doxorubicin, CellTiter-Glo luminescence; at 10 µM; hits give high values
[4] = growth suppression of PTEN-deleted HCT116, pilot screen, cell-based, HCT116 clonal line, CellTiter-Glo (AID 824;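 active means viability at or below 27.92% in each of two runs, the all-compound median minus 4 SD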;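 further: 0% = 20 µM Hyamine control and 100% = vehicle cell control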); conditions: 60 h, at 10 µM, hits give low values
[5] = inhibitors of the yeast RAM network, pilot screen, dse1pr::URA3 reporter, 5-FOA selection (AID 869);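 further: 0% = DMSO wells with no growth and 100% = 10 µM 1-NA-PP1 with full growth; RAM network block rescues cells from 5-FOA so hits raise OD615 growth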; conditions: S. cerevisiae dse1pr::URA3 5-FOA growth, OD615, 2 d; at 10 µM; hits give high values; strain carries analog-sensitive mutant Cbk1 kinase
[6] = RAM signaling pathway blockade in yeast – S. cerevisiae, Pdr1DBD-CYC8 efflux-inhibited sensitized strain, primary screen (AID 1298;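 active means RAM network inhibition above 8.4% in each of two replicates, 3 SD over the compound average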;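 further: 0% = DMSO untreated cells without growth and 100% = 10 µM 1-NA-PP1 full growth; higher means more yeast growth rescued from 5-FOA killing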); conditions: S. cerevisiae cbk1-as DSE1-URA3 strain, 5-FOA growth OD615, 2 d; at 50 µM; hits give high values

CCn1c(=O)c2c3c(sc2n2c(SCc4ccc(F)cc4)nnc12)CCCC3
active: viability [4] 25.7%
inactive: growth inhibition [1] -17.7% | growth inhibition [2] -16.7% | viability increase [3] -7.59% | inhibition [5] 2.28% | RAM network inhibition [6] 3.4%

O=C(COc1ccccc1)NCCSc1ccccc1
inactive: growth inhibition [1] -10.4% | growth inhibition [2] -5.4% | viability increase [3] -2.23% | viability [4] 97.5% | inhibition [5] 1.55% | RAM network inhibition [6] 0.83%

Cc1ccc(-c2nc(-c3ccccn3)no2)cc1
inactive: growth inhibition [1] 1.26% | growth inhibition [2] 10.2% | viability increase [3] -5.02% | inhibition [5] -0.485% | RAM network inhibition [6] 1.82%
active: viability [4] 24.4%

O=C(NCC1CCCO1)C1CCCCN1S(=O)(=O)c1ccc(F)cc1 (stereo not given)
inactive: growth inhibition [1] -2.19% | growth inhibition [2] -9.73% | viability increase [3] -2.13% | viability [4] 102% | inhibition [5] 0.075% | RAM network inhibition [6] 1.44%

O=C(CSc1nc(-c2ccncc2)nn1CC(=O)N1CCCCC1)NC1CCCC1
inactive: growth inhibition [1] -4.01% | growth inhibition [2] -16.2% | viability increase [3] -4.19% | viability [4] 88% | inhibition [5] 1.07% | RAM network inhibition [6] -1.59%

CC(Sc1nc2c(c(=O)n(C)c(=O)n2C)n1Cc1cc2c(cc1Cl)OCO2)C(=O)O (stereo not given)
inactive: growth inhibition [1] -10.7% | growth inhibition [2] -5.16% | viability increase [3] -0.64% | viability [4] 99.9% | inhibition [5] 1.83% | RAM network inhibition [6] 1.02%

Cc1ccsc1C(=O)OCC(=O)c1cc2ccccc2o1
inactive: growth inhibition [1] -18.1% | growth inhibition [2] -10.8% | viability increase [3] -2.86% | viability [4] 97.3% | inhibition [5] 1.28% | RAM network inhibition [6] 1.03%

CCn1cc(S(=O)(=O)CC(=O)NC2CCCCC2)c2ccccc21
inactive: growth inhibition [1] -9.89% | growth inhibition [2] -0.52% | viability increase [3] -1.1% | viability [4] 97.4% | inhibition [5] 1.71% | RAM network inhibition [6] 2.87%

O=C(Nc1cccnc1)c1ccc(CN2CCc3ccccc3C2)cc1
inactive: growth inhibition [1] -3.88% | growth inhibition [2] -5.93% | viability increase [3] -2.11% | viability [4] 93.3% | inhibition [5] 2.54% | RAM network inhibition [6] 2.06%

COc1cc2c(cc1NC(C)=O)CCCC2
inactive: growth inhibition [1] -5.3% | growth inhibition [2] -0.3% | viability increase [3] -4.13% | viability [4] 100% | inhibition [5] 1.28% | RAM network inhibition [6] 1.23%

COc1cc(NS(=O)(=O)c2ccc(NC(=O)COc3ccc(C)cc3)cc2)nc(OC)n1
inactive: growth inhibition [1] -14.3% | growth inhibition [2] -7.79% | viability increase [3] -1.12% | viability [4] 102% | inhibition [5] 1.73% | RAM network inhibition [6] 3.5%

COc1ccc(S(=O)(=O)N2CCC(C(=O)N3CCN(c4ccccc4OC)CC3)CC2)cc1
inactive: growth inhibition [1] -8.7% | growth inhibition [2] -3.36% | viability increase [3] -2.71% | viability [4] 86.8% | inhibition [5] -0.505% | RAM network inhibition [6] 0%

Cc1c(C(=O)NCc2ccc3c(c2)OCO3)oc2ccc(S(=O)(=O)N3CCCC3)cc12
inactive: growth inhibition [1] -2.78% | growth inhibition [2] -4.95% | viability increase [3] -0.63% | viability [4] 66.1% | inhibition [5] 1.78% | RAM network inhibition [6] 4.67%

NC(=O)CCn1nc(-c2ccccc2)c2ccccc2c1=O
inactive: growth inhibition [1] 6.63% | growth inhibition [2] 13.7% | viability increase [3] -2.48% | viability [4] 96.8% | inhibition [5] 0.31% | RAM network inhibition [6] 0%

COc1cc(C2CC(=O)C=C(O)C2)cc(OC)c1OC (stereo not given)
inactive: growth inhibition [1] -7.01% | growth inhibition [2] -6.56% | viability increase [3] 0.41% | viability [4] 99% | inhibition [5] 0.785% | RAM network inhibition [6] 5.78%

O=C(Nc1ccc(Cl)cc1)N(Cc1cccs1)Cc1cccs1
inactive: growth inhibition [1] -13.9% | growth inhibition [2] -21.5% | viability increase [3] -0.55% | viability [4] 64.9% | inhibition [5] 2.13% | RAM network inhibition [6] 8.73%

O=c1cc(NCc2ccco2)c2ccccc2o1
inactive: growth inhibition [1] -2.07% | growth inhibition [2] -3.13% | viability increase [3] -4.38% | viability [4] 96.7% | inhibition [5] 1.84% | RAM network inhibition [6] 1.33%

CC(Oc1ccc(Cl)cc1)C(=O)Nc1nccs1 (stereo not given)
inactive: growth inhibition [1] -5.8% | growth inhibition [2] -5.78% | viability increase [3] -1.86% | viability [4] 87% | inhibition [5] 1.31% | RAM network inhibition [6] 2.7%

COc1ccc(OC(C)C(=O)Nc2cccc(OC)c2)cc1 (stereo not given)
inactive: growth inhibition [1] -4.58% | growth inhibition [2] -2.9% | viability increase [3] -4.64% | viability [4] 97.9% | inhibition [5] 0.625% | RAM network inhibition [6] -0.52%

Cc1ccc(S(=O)(=O)N2CCN(C(=O)CCC(=O)N3CCc4ccccc43)CC2)cc1
inactive: growth inhibition [1] -2.18% | growth inhibition [2] -5.78% | viability increase [3] -1.16% | viability [4] 99.4% | inhibition [5] -0.03% | RAM network inhibition [6] 2.05%

CCOC(=O)N1CCN(S(=O)(=O)c2cc(Br)cc3c2N(C(=O)C2CC2)CC3)CC1
inactive: growth inhibition [1] -3.63% | growth inhibition [2] 7.68% | viability increase [3] -1.65% | viability [4] 99.5% | inhibition [5] 0.715% | RAM network inhibition [6] 5.87%

O=C(C1CC1)N1CCc2cc(Br)cc(S(=O)(=O)NCCN3CCOCC3)c21
inactive: growth inhibition [1] -5.94% | growth inhibition [2] -6.43% | viability increase [3] -2.94% | viability [4] 94.7% | inhibition [5] 1.69% | RAM network inhibition [6] 2.57%

CCOc1ccc(-n2c(SCC(=O)Nc3cc(C)on3)nc3c([nH]c4ccccc43)c2=O)cc1
inactive: growth inhibition [1] -16.7% | growth inhibition [2] -15.4% | viability increase [3] -6.08% | viability [4] 55.3% | inhibition [5] 0.94% | RAM network inhibition [6] 5.59%

Fc1cccc(Cl)c1CSc1ncn[nH]1
inactive: growth inhibition [1] -4.97% | growth inhibition [2] 10.7% | viability increase [3] 0.29% | viability [4] 85.6% | inhibition [5] 0.52% | RAM network inhibition [6] 2.05%

O=C1N=C(c2ccccc2)C(c2ccccc2)N1 (stereo not given)
inactive: growth inhibition [1] -9.57% | growth inhibition [2] 0.595% | viability increase [3] -3.35% | viability [4] 90.8% | inhibition [5] 1.23% | RAM network inhibition [6] 1.06%

O=C(CN1C(=O)c2ccccc2S1(=O)=O)N1CCN(c2ccccc2F)CC1
inactive: growth inhibition [1] 0.11% | growth inhibition [2] 5.53% | viability increase [3] -3.37% | viability [4] 101% | inhibition [5] 2.07% | RAM network inhibition [6] 2.92%

COc1cc(OC)cc(C(=O)Nc2cccc(C(C)=O)c2)c1
inactive: growth inhibition [1] -6.17% | growth inhibition [2] -2.38% | viability increase [3] -2.42% | viability [4] 89.9% | inhibition [5] 1.7% | RAM network inhibition [6] 1.49%

Cc1ccc(N=Cc2c(O)n(C)c(=O)n(C)c2=O)nc1
inactive: growth inhibition [1] 5.8% | growth inhibition [2] 16.6% | viability increase [3] 0.03% | viability [4] 99.2% | inhibition [5] 1.89% | RAM network inhibition [6] -0.87%

COc1cc(C(=O)NCc2ccc3c(c2)OCO3)ccc1OCc1c(C)noc1C
inactive: growth inhibition [1] 2.15% | growth inhibition [2] -2.32% | viability increase [3] -1.5% | viability [4] 95.1% | inhibition [5] 2.5% | RAM network inhibition [6] 3.79%

CCC(=O)N1CCc2cc(Br)cc(S(=O)(=O)NCc3ccco3)c21
inactive: growth inhibition [1] -4% | growth inhibition [2] -12.8% | viability increase [3] -5.07% | viability [4] 96.8% | inhibition [5] 1.7% | RAM network inhibition [6] 1.85%

C#CCN1C(=O)C(O)(CC(=O)c2ccc(OC)c(OC)c2)c2ccccc21 (stereo not given)
inactive: growth inhibition [1] 2.17% | growth inhibition [2] 0.69% | viability increase [3] -5.17% | viability [4] 48% | inhibition [5] 1.62% | RAM network inhibition [6] 1.98%

CC(c1ccccc1F)n1cc(C(=O)NCCc2ccco2)nn1 (stereo not given)
inactive: growth inhibition [1] -12.9% | growth inhibition [2] -9.79% | viability increase [3] -4.02% | viability [4] 76.3% | inhibition [5] 0.72% | RAM network inhibition [6] 0.46%

CS(=O)(=O)N(CC(=O)NCc1ccncc1)c1cc(Cl)cc(Cl)c1
inactive: growth inhibition [1] -7.62% | growth inhibition [2] -10.8% | viability increase [3] -2.29% | viability [4] 105% | inhibition [5] 1.33% | RAM network inhibition [6] 0.15%

O=C(O)CCC(=O)CCC(=O)c1ccc(Cl)cc1
inactive: growth inhibition [1] 8.94% | growth inhibition [2] -2.93% | viability increase [3] -1.69% | viability [4] 94.3% | inhibition [5] -0.55% | RAM network inhibition [6] 5.32%

Cc1ccc(N(CC(=O)Nc2ccc(S(=O)(=O)N3CCOCC3)cc2)S(C)(=O)=O)cc1C
inactive: growth inhibition [1] -6.29% | growth inhibition [2] -5.42% | viability increase [3] -4.96% | viability [4] 84.2% | inhibition [5] 0.84% | RAM network inhibition [6] 2.67%

COCCNC(=O)NC1(C(F)(F)F)Oc2ccc(Cl)cc2O1 (stereo not given)
inactive: growth inhibition [1] -0.985% | growth inhibition [2] -0.285% | viability increase [3] -4.63% | viability [4] 41.9% | inhibition [5] 0.43% | RAM network inhibition [6] 5.07%

CSc1nnc2c(n1)OC(c1cn(C)c3ccccc13)N(C(C)=O)c1ccccc1-2 (stereo not given)
inactive: growth inhibition [1] -8.46% | growth inhibition [2] -4.85% | viability increase [3] -2.79% | viability [4] 98.9% | inhibition [5] 1.54% | RAM network inhibition [6] 3.59%

O=C(CSc1nc2c(c(=O)n1-c1ccc(Br)cc1)SCC2)NCc1ccco1
inactive: growth inhibition [1] -0.48% | growth inhibition [2] -1.07% | viability increase [3] -3.54% | viability [4] 77.4% | inhibition [5] 0.41% | RAM network inhibition [6] 5.24%

CC(Oc1ccc(Cl)cc1Cl)C(=O)NCc1ccncc1 (stereo not given)
inactive: growth inhibition [1] -10.3% | growth inhibition [2] -7.06% | viability increase [3] -4.17% | viability [4] 89.1% | inhibition [5] 1.26% | RAM network inhibition [6] 1.89%

CS(=O)(=O)NCCSCc1ccc(Cl)cc1
inactive: growth inhibition [1] -8.71% | growth inhibition [2] -3.54% | viability increase [3] -0.89% | viability [4] 97.9% | inhibition [5] 1.62% | RAM network inhibition [6] 4.47%

From PubChem BioAssay
